Screening results (PubChem)
Hits are enriched below; roughly 2.5% of the tested compounds scored in any of these assays.
NPY Y2 blocker = NPY-Y2 receptor antagonists, primary screen, cell-based; AID 793, 2007; 140,000 tested, 0.99% active; NPY-Y2 expressing cells, antagonist mode; Neuropeptide Y receptor type 2 (Homo sapiens), P49146; inhibition, % at 2.7 µM; in the data active = inhibition above about 17%
Target sequence (P49146 whole entry, looked up): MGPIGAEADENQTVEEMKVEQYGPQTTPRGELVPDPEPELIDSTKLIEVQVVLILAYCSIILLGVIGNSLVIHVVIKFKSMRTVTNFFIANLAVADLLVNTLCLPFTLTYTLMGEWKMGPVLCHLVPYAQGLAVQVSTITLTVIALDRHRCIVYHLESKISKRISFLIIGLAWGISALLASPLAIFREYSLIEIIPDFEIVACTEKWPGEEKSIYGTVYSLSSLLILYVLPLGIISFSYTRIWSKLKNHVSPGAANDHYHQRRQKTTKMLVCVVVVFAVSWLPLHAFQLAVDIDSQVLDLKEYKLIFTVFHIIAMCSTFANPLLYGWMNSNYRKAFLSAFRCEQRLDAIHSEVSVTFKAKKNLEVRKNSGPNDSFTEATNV
NPY-Y2 PAM-ag = NPY-Y2 potentiators or agonists, primary screen, cell-based; Neuropeptide Y receptor type 2 (Homo sapiens), P49146; cells expressing NPY-Y2, potentiator/agonist read-out; activation, % at 3.6 µM; 220,000 tested, 0.45% active; AID 1359, 2008; in the data active = activation above about 27%;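 also: cells stimulated with NPY near EC25 plus isoproterenol at EC100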
Insulin prom inh = inhibitors of insulin promoter-driven GFP, primary screen, imaging, TRM-6 cells, eGFP reporter, cell count; reporter expression induced with tamoxifen; inhibition, % at 2 µM; 130,000 tested, 0.9% active; AID 1273, 2008;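 active = inhibition above the mean plus 3 SD, with well images judged a real hit on visual review, cut at about 60% in these data, passing the limit was not always enough; inconclusive = inhibition over the cutoff but images rejected on review; inactive = inhibition not above the cutoff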
NPY-Y1 antag = NPY-Y1 receptor antagonists, primary screen, cell-based; Neuropeptide Y receptor type 1 (Homo sapiens), P25929; HEK293-CNG Y1 cells, membrane potential fluorescence; NPY at EC95, then isoproterenol; inhibition, % at 3.6 µM; 200,000 tested, 1% active;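 active = inhibition above the campaign mean inhibition of all tested compounds plus 3 SD, cut at about 20% in these data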
Target sequence (P25929 whole entry, looked up): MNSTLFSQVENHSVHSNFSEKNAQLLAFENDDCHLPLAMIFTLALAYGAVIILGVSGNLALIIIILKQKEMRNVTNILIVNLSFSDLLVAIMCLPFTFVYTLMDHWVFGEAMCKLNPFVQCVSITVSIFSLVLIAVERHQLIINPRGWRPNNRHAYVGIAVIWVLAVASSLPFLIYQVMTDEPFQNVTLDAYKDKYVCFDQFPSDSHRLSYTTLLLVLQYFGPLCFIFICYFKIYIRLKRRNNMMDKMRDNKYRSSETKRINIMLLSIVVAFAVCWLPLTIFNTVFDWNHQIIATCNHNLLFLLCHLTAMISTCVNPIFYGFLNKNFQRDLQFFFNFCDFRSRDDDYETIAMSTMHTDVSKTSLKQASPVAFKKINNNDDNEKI
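Material: Y1- and CNG-channel-expressing HEK293 cells / Probe or stimulus: NPY 25 nM then isoproterenol 1 µM plus Ro 20-1724 25 µM / Doses: 3.6 µM single dose, DMSO 0.4% / Schedule: compound incubation 1 h at room temperature, readout 45 min post-stimulation / Signal: membrane potential fluorescence / Benchmarks: isoproterenol-only wells as full block versus NPY-plus-isoproterenol wells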
Ins promoter up = insulin promoter activators in MIN6 cells, imaging, high-content screening, mouse beta cells; 190,000 tested, 0.3% active; AID 1625, 2009; MIN6 insulin promoter-GFP reporter; active compounds read high; z-score at 5 µM;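 active = z-score above 3 at 5 µM with at least 500 cells counted in the well; inconclusive = wells under 500 cells, flagged as cytotoxic or low count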
NPY1 pot ag = NPY-Y1 receptor potentiators or agonists, primary screen, cell-based | NPY-Y1 expressing cells, potentiator/agonist activation | Neuropeptide Y receptor type 1 (Homo sapiens), P25929 | activation, % at 3.6 µM | 220,000 tested, 0.37% active; in the data active = activation above about 33%, passing the limit was not always enough;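 also: cells stimulated with NPY at EC10 then isoproterenol at EC100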
Of the large screens only hits and unclear results are named; the others gave an inactive call.

Cc1cc(Oc2ccc(C)c(Cl)c2)nc(SCC(=O)c2ccccc2)n1	NPY Y2 blocker 35.1, NPY-Y1 antag 33.9
CCOC(=O)c1c(C)n(C)c2ccc(OCC(O)CN3CCN(C)CC3)cc12 (configuration not stated)	none (no result: Insulin prom inh)
CC(=O)C1=C(C)Nc2ncnn2C1c1ccc(Cl)cc1Cl (configuration not stated)	Ins promoter up 3.5 (no result: Insulin prom inh)
COc1ccc(/C=N/NC(=O)c2sccc2OCc2ccc(F)cc2)cc1OC	NPY Y2 blocker 25.9 (no result: Insulin prom inh)
O=C(COC(=O)c1cnccn1)c1ccc(Cl)cc1	none (no result: NPY Y2 blocker)
O=S(=O)(c1cccc2cccnc12)N(CCO)CCO	NPY1 pot ag 36 (no result: Insulin prom inh)
CCOC(=O)c1sc2nc3c(cc2c1N)COC(C)(C)C3	Insulin prom inh 81.2 (no result: Ins promoter up)
CCCNCC(O)COc1ccccc1C(=O)CCc1ccccc1 (configuration not stated)	NPY-Y2 PAM-ag 87, NPY1 pot ag 99 (no result: Ins promoter up)
Cc1ccc(C(C(=O)NC2CCCCC2)N(Cc2ccco2)C(=O)Cn2cnc3ccccc32)cc1 (configuration not stated)	NPY Y2 blocker 75.2, NPY-Y1 antag 34.0
O=C(NC1CCCCC1)C(c1ccccc1F)N(Cc1ccco1)C(=O)Cn1nnc2ccccc21 (configuration not stated)	NPY Y2 blocker 56.9, NPY-Y1 antag 71.9 (no result: Insulin prom inh)
O=C(COC(=O)c1ccc(NS(=O)(=O)c2ccc3c(c2)OCCO3)cc1)NC1CC1	Insulin prom inh 92
CC(C)(C)c1ccc(CN(Cc2ccccc2)C(c2ccccn2)c2nnnn2C(C)(C)C)cc1 (configuration not stated)	none
CCOC(=O)N1CCN(CC(=O)Nc2c(C(=O)OC)[nH]c3cccc(Cl)c23)CC1	none (no result: Insulin prom inh)
CC1CC(C)CN(c2ncc3c(n2)CC(c2ccccc2)CC3=O)C1 (configuration not stated)	NPY Y2 blocker 23.7, NPY-Y1 antag 30.8
c1cc(CNC2C3CC4CC(C3)CC2C4)ccn1 (configuration not stated)	none (no result: NPY Y2 blocker)
O=C(NCC1CCCO1)C1CCN(C2CCN(C(=O)Cc3ccsc3)CC2)CC1 (configuration not stated)	none (no result: NPY Y2 blocker, Insulin prom inh)
Cc1ccccc1OCC(=O)NNC(=O)CCc1ccccc1	none (no result: NPY Y2 blocker, Insulin prom inh)
CS(=O)(=O)N1CCN(Cc2ccc([N+](=O)[O-])cc2)CC1	none (no result: NPY Y2 blocker, Insulin prom inh, Ins promoter up)
CCOC(=O)Cn1c(=O)oc2cc(S(=O)(=O)NCc3ccccn3)ccc21	none (no result: Insulin prom inh)
Cc1sc2c(c1C)c(=O)n(-c1cccc(C(F)(F)F)c1)c(=O)n2CC(=O)NCc1ccco1	Insulin prom inh 69 (no result: Ins promoter up)
Cc1ccc2c(c1)C(c1ccc([N+](=O)[O-])cc1)=NNC(c1ccc(Br)cc1)=N2	NPY Y2 blocker 17, NPY-Y1 antag 25
COc1ccc(-c2c3c(=O)n(C)c(=O)n(C)c3cn2Cc2ccccn2)cc1	none
COc1ccc(CCNC(=O)c2ccc3ccccc3n2)cc1OC	NPY-Y1 antag 20.1 (no result: NPY Y2 blocker, Insulin prom inh)
CC(C)(C)OC(=O)COc1cc(OCC(=O)OC(C)(C)C)c2c(=O)cc(-c3ccccc3)oc2c1	NPY Y2 blocker 33.3, NPY-Y1 antag 46.2
COC(=O)CSc1nc(N)c2c3c(sc2n1)C(c1ccccc1)SC(c1ccccc1)C3 (configuration not stated)	NPY-Y2 PAM-ag 55.7, NPY1 pot ag 80.9
COc1ccc(CNC(=O)C2(c3ccc(Cl)cc3)CC2)cc1	Insulin prom inh 75.0
Cc1ccc(NC(C(N)=O)c2c(C)[nH]c(=O)[nH]c2=O)cc1 (configuration not stated)	none
O=C(Nc1ccccc1)c1ccccc1OCc1cccc([N+](=O)[O-])c1	none
COc1ccc(-c2cc(-c3ccccc3O)[nH]n2)cc1	none
CCOC(=O)Cc1csc(NC(=O)CSc2nc(-c3ccccc3)c(C#N)c(=O)[nH]2)n1	NPY-Y1 antag 21 (no result: NPY Y2 blocker)
Cc1nc2ncnn2c(N2CCN(S(=O)(=O)c3ccc(Br)cc3)CC2)c1C	none (no result: NPY Y2 blocker)
CC(C)(C)n1nnnc1CN(Cc1cccnc1)Cc1ccccc1Cl	none (no result: Insulin prom inh)
O=C(NC1CCCCCC1)c1cc(S(=O)(=O)N2CCOCC2)ccc1N1CCCCC1	none
COc1ccc(Cn2c(SCc3cc(C)ccc3C)nc3cc(OC)c(OC)cc3c2=N)cc1	NPY Y2 blocker 55.0, NPY-Y1 antag 47.1
Cc1ccc(C(C)C)c(OCC(=O)N2CCOCC2)c1	none
CCn1c(=O)n(-c2ccc(Cl)cc2)c(=O)c2c3c(sc21)COC(C)(C)C3	Insulin prom inh 74.3
Nc1nc(-c2ccccc2)c(N=Nc2ccccc2Cl)s1	NPY-Y2 PAM-ag 79.2, NPY1 pot ag 94.5
Cn1cc(S(=O)(=O)N2CCCC(C(=O)O)C2)cn1 (configuration not stated)	none (no result: NPY Y2 blocker, Insulin prom inh)
CCC(C)(C)NC(=O)C(c1ccncc1)N(Cc1cccs1)C(=O)Cn1nnc2ccccc21 (configuration not stated)	none (no result: Insulin prom inh)
CCCNC(=O)/C(=C/c1cn(S(=O)(=O)N(C)C)c2ccccc12)NC(=O)c1ccc(OC)cc1	none (no result: NPY Y2 blocker, Insulin prom inh)
CCCn1c(=O)c2ccccc2n2c(SCCOc3ccccc3F)nnc12	NPY Y2 blocker 17, NPY-Y1 antag 26
COc1ccc(Cn2c(C)nnc2-c2cnn(C)c2N)cc1	none (no result: NPY Y2 blocker)
O=c1[nH]c2ccc(Cl)cc2c(-c2ccccc2)c1SC(=S)N1CCCCC1	none
O=[N+]([O-])c1ccc2nc(-c3ccc(Cl)cc3)n(OCc3ccccc3)c2c1	none (no result: Insulin prom inh)
CC[n+]1c(/C=C2\C=C(C)CC(C)(C)C2)sc2ccccc21	NPY Y2 blocker 19.9, NPY-Y1 antag 21.8, Ins promoter up inconclusive (no result: Insulin prom inh)
COCCNC(=O)Cn1c(=O)n(Cc2ccco2)c(=O)c2ccccc21	Insulin prom inh 86
Cc1ccc(NC(=O)CN2CCN(S(=O)(=O)c3cccs3)CC2)cc1S(=O)(=O)N(C)C	none (no result: NPY Y2 blocker)
COc1ccc([C@@H]2C=C(C(=O)O)O[C@H](OCCCCO)C2)cc1	none (no result: NPY Y2 blocker, NPY-Y2 PAM-ag, Insulin prom inh, NPY-Y1 antag, NPY1 pot ag)
COc1ccc(O)c(-c2cc(-c3cccs3)[nH]n2)c1	NPY-Y2 PAM-ag 41.7, NPY1 pot ag 57.7
Cc1ccc(NCC(O)C(O)C(O)CO)c(N=Nc2ccccc2)c1C (configuration not stated)	NPY-Y2 PAM-ag 97.5, NPY1 pot ag 99.4 (no result: NPY Y2 blocker, Insulin prom inh, NPY-Y1 antag)
COC(=O)CNC(=O)CN1C(=O)N(c2ccccc2)C(N(O)C(=O)Nc2ccccc2)C1(C)C (configuration not stated)	none
CC(C(=O)NC(C)(C)C)N(C(=O)CS(=O)CC(=O)Nc1ccc(F)cc1)c1ccccc1F (configuration not stated)	none (no result: NPY Y2 blocker, Insulin prom inh)
Nc1nc(SCC(=O)NCc2ccc3c(c2)OCO3)n[nH]1	Insulin prom inh 65 (no result: NPY Y2 blocker)
CCOc1ccc(OCC(O)CNC2CCN(Cc3ccccc3)CC2)cc1 (configuration not stated)	NPY Y2 blocker 19.4, NPY-Y1 antag 29.9 (no result: Insulin prom inh)
